Assay results: ChEMBL document CHEMBL3244090, “Combined high oxytocic with negligible antidiuretic and pressor activities in multisubstituted oxytocins” (J Med Chem, 1977)
*1 amine or outer side, *2 acyl side, *3 side chain or, on linkers, in order; H or OH if unused. Where a SMILES comes first, the peptide text is derived from it. Bridges are numbered along the chain shown (N, C = ends). X1 = O=C([C@H](O)CS[*:2])[*:1]

How the values were obtained:
[1] = Oxytocic potency in rat uterus; assay type: functional
Outline: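 Isolated uterine horns from rats in natural estrus. The standard was given repeatedly until reproducible values were obtained. After the preparation was exposed to an analogue, several further doses of standard were needed before the standard's potency became consistent between analogue injections.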

[2] = Ratio of oxytocic potency to antidiuretic activity in rat; parameters: species or system Urine
Rattus norvegicus [3] = assay: Antidiuretic activity in iv dosed rat; assay type: ADME, organism-based, Urine; details: in vivo
Outline: (§1)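 Pressor and antidiuretic assays run in anesthetized male rats.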

Gallus gallus = assay: Vasodepressor activity in conscious chicken; assay type: ADME, organism-based; details: in vivo
Outline: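 Vasodepressor assay run in conscious chickens.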

Rattus norvegicus [4] = species on record: Rattus norvegicus; assay: Vasopressor activity in rat; assay type: ADME, organism-based; details: in vivo; outline: as §1

SMILES	Activity [1] [U/mg]	Ratio [2]	Activity (Rattus norvegicus [3]) [U/mg]	Activity (Gallus gallus) [U/mg]	Activity (Rattus norvegicus [4]) [U/mg]
CC[C@H](C)[C@@H]1NC(=O)[C@H](Cc2ccc(O)cc2)NC(=O)[C@@H](N)CSSC[C@@H](C(=O)NCC(=O)N[C@@H](CC(C)C)C(=O)NCC(N)=O)NC(=O)[C@H](CC(N)=O)NC(=O)[C@H](CCC(N)=O)NC1=O (H-CYIQNCGLG-NH2; disulfide 1-6)	65	6500	0.01	224	0.3
CC[C@H](C)[C@@H]1NC(=O)[C@H](Cc2ccc(O)cc2)NC(=O)[C@@H](N)CSSC[C@@H](C(=O)NCC(=O)N[C@@H](CC(C)C)C(=O)NCC(N)=O)NC(=O)[C@H](CC(N)=O)NC(=O)[C@H]([C@@H](C)O)NC1=O (H-CYITNCGLG-NH2; disulfide 1-6)	175	135000	0.001	8.6	
CC[C@H](C)[C@@H]1NC(=O)[C@H](Cc2ccc(O)cc2)NC(=O)[C@@H](N)CSSC[C@@H](C(=O)N2CCC[C@H]2C(=O)N[C@@H](CC(C)C)C(=O)NCC(N)=O)NC(=O)[C@H](CC(N)=O)NC(=O)[C@H]([C@@H](C)O)NC1=O (H-CYITNCPLG-NH2; disulfide 1-6)	923	500	1.8	1480	0.43
CC[C@H](C)[C@@H]1NC(=O)[C@H](Cc2ccc(O)cc2)NC(=O)[C@H](O)CSSC[C@@H](C(=O)N2CCC[C@H]2C(=O)N[C@@H](CC(C)C)C(=O)NCC(N)=O)NC(=O)[C@H](CC(N)=O)NC(=O)[C@H](CCC(N)=O)NC1=O (YIQNCPLG-NH2; linker N-5 via X1)	1275	40	16.6	1778	14.7
CC[C@H](C)[C@@H]1NC(=O)[C@H](Cc2ccc(O)cc2)NC(=O)[C@H](O)CSSC[C@@H](C(=O)NCC(=O)N[C@@H](CC(C)C)C(=O)NCC(N)=O)NC(=O)[C@H](CC(N)=O)NC(=O)[C@H]([C@@H](C)O)NC1=O (YITNCGLG-NH2; linker N-5 via X1)	337	7000	0.048	50	
CC[C@H](C)[C@@H]1NC(=O)[C@H](Cc2ccc(O)cc2)NC(=O)[C@@H](N)CSSC[C@@H](C(=O)N2CCC[C@H]2C(=O)N[C@@H](CC(C)C)C(=O)NCC(N)=O)NC(=O)[C@H](CC(N)=O)NC(=O)[C@H](CCC(N)=O)NC1=O [OXYTOCIN]	546	200	2.7	507	3.1
